# Data: BindingDB's records for doi:10.1021/jm0101702 (Abbott Laboratories, 2001)
# Molecular target: not listed separately
# Assay: Inhibition of VCAM-1 in human endothelial cells
row,IC50 [nM],Structure (SMILES)
1,330,"NC(=O)c1cc2c(Oc3ccc(Cl)cc3Br)cncc2s1 [4-(2-Bromo-4-chloro-phenoxy)-thieno[2,3-c]pyridine-2-carboxylic acid amide]"
2,> 100,"CC(C)c1ccc(Oc2cncc3sc(C(N)=O)cc23)cc1 [4-(4-Isopropyl-phenoxy)-thieno[2,3-c]pyridine-2-carboxylic acid amide]"
3,> 1000,"CNC(=O)c1cc2c(Oc3ccc(COCCOC)cc3)cncc2s1 [4-[4-(2-Methoxy-ethoxymethyl)-phenoxy]-thieno[2,3-c]pyridine-2-carboxylic acid methylamide]"
4,64,"NC(=O)c1cc2c(Oc3ccc(N)cc3)cncc2s1 [4-(4-Amino-phenoxy)-thieno[2,3-c]pyridine-2-carboxylic acid amide]"
5,> 1000,"CNC(=O)c1cc2c(Oc3ccc(/C=C/C(=O)NCCN(CCO)CCO)cc3)cncc2s1 [4-[4-(2-{2-[Bis-(2-hydroxy-ethyl)-amino]-ethylcarbamoyl}-vinyl)-phenoxy]-thieno[2,3-c]pyridine-2-carboxylic acid methylamide]"
6,> 1000,"CNC(=O)c1cc2c(Oc3ccc(N4CCOCC4)cc3)cncc2s1 [4-(4-Morpholin-4-yl-phenoxy)-thieno[2,3-c]pyridine-2-carboxylic acid methylamide]"
7,79,"CNC(=O)c1cc2c(Oc3ccc(-c4ccccc4)cc3)cncc2s1 [4-(Biphenyl-4-yloxy)-thieno[2,3-c]pyridine-2-carboxylic acid methylamide]"
8,> 1000,"NC(=O)c1cc2c(Oc3cccc(C(F)(F)F)c3)cncc2s1 [4-(3-Trifluoromethyl-phenoxy)-thieno[2,3-c]pyridine-2-carboxylic acid amide]"
9,> 1000,"NC(=O)c1cc2c(Oc3ccc(/C=C/C(=O)NCCN4CCOCC4)cc3)cncc2s1 [4-{4-[2-(2-Morpholin-4-yl-ethylcarbamoyl)-vinyl]-phenoxy}-thieno[2,3-c]pyridine-2-carboxylic acid amide]"
10,120,"CNC(=O)c1cc2c(Oc3ccc(COCCOCCOC)cc3)cncc2s1 [4-{4-[2-(2-Methoxy-ethoxy)-ethoxymethyl]-phenoxy}-thieno[2,3-c]pyridine-2-carboxylic acid methylamide]"
11,> 1000,"NC(=O)c1cc2c(Oc3ccc(COC4CCCCO4)cc3)cncc2s1 (stereo unspecified) [4-[4-(Tetrahydro-pyran-2-yloxymethyl)-phenoxy]-thieno[2,3-c]pyridine-2-carboxylic acid amide]"
12,> 1000,"COCCOCc1ccc(Oc2cncc3sc(C(N)=O)cc23)cc1 [4-[4-(2-Methoxy-ethoxymethyl)-phenoxy]-thieno[2,3-c]pyridine-2-carboxylic acid amide]"
13,930,"NC(=O)c1cc2c(Oc3ccc(C(O)CO)cc3)cncc2s1 (stereo unspecified) [4-[4-(1,2-Dihydroxy-ethyl)-phenoxy]-thieno[2,3-c]pyridine-2-carboxylic acid amide]"
14,> 1000,"NC(=O)c1cc2c(Oc3ccc(/C=C/C(=O)NCCN(CCO)CCO)cc3)cncc2s1 [4-[4-(2-{2-[Bis-(2-hydroxy-ethyl)-amino]-ethylcarbamoyl}-vinyl)-phenoxy]-thieno[2,3-c]pyridine-2-carboxylic acid amide]"
15,> 1000,"CNC(=O)c1cc2c(Oc3ccc(/C=C/C(=O)NCC(O)CO)cc3)cncc2s1 (stereo unspecified) [4-{4-[2-(2,3-Dihydroxy-propylcarbamoyl)-vinyl]-phenoxy}-thieno[2,3-c]pyridine-2-carboxylic acid methylamide]"
16,> 24,"CNC(=O)c1cc2c(Oc3ccc(COC)cc3)cncc2s1 [4-(4-Methoxymethyl-phenoxy)-thieno[2,3-c]pyridine-2-carboxylic acid methylamide]"
17,23,"COCc1ccc(Oc2cncc3sc(C(N)=O)cc23)cc1 [4-(4-Methoxymethyl-phenoxy)-thieno[2,3-c]pyridine-2-carboxylic acid amide]"
18,> 1000,"NC(=O)c1cc2c(Oc3cccc(Br)c3)cncc2s1 [4-(3-Bromo-phenoxy)-thieno[2,3-c]pyridine-2-carboxylic acid amide]"
19,> 1000,"CCOC(=O)c1ccc(Oc2cncc3sc(C(N)=O)cc23)cc1 [4-(2-Carbamoyl-thieno[2,3-c]pyridin-4-yloxy)-benzoic acid ethyl ester]"

row,IC50 [nM],Structure (SMILES)
1,19,"CNC(=O)c1cc2c(Oc3ccc(-n4ccnc4)cc3)cncc2s1 [4-(4-Imidazol-1-yl-phenoxy)-thieno[2,3-c]pyridine-2-carboxylic acid methylamide]"
2,240,"CNC(=O)c1cc2c(Oc3ccc(-n4cncn4)cc3)cncc2s1 [4-(4-[1,2,4]Triazol-1-yl-phenoxy)-thieno[2,3-c]pyridine-2-carboxylic acid methylamide]"
3,> 1000,"NC(=O)c1cc2c(Oc3ccc(C(=O)NCCN4CCOCC4)cc3)cncc2s1 [4-[4-(2-Morpholin-4-yl-ethylcarbamoyl)-phenoxy]-thieno[2,3-c]pyridine-2-carboxylic acid amide]"
4,> 1000,"Cc1cc(Cl)ccc1Oc1cncc2sc(C(N)=O)cc12 [4-(4-Chloro-2-methyl-phenoxy)-thieno[2,3-c]pyridine-2-carboxylic acid amide]"
5,> 1000,"CNC(=O)c1cc2c(Oc3ccc(/C=C/C(=O)NCCN4CCOCC4)cc3)cncc2s1 [4-{4-[2-(2-Morpholin-4-yl-ethylcarbamoyl)-vinyl]-phenoxy}-thieno[2,3-c]pyridine-2-carboxylic acid methylamide]"
6,> 1000,"CNC(=O)c1cc2c(Oc3ccc(C(=O)NCCN4CCOCC4)cc3)cncc2s1 [4-[4-(2-Morpholin-4-yl-ethylcarbamoyl)-phenoxy]-thieno[2,3-c]pyridine-2-carboxylic acid methylamide]"
7,> 1000,"NC(=O)c1cc2c(Oc3ccc(Cl)c(F)c3)cncc2s1 [4-(4-Chloro-3-fluoro-phenoxy)-thieno[2,3-c]pyridine-2-carboxylic acid amide]"
8,> 1000,"CCOC(=O)c1cccc(Oc2cncc3sc(C(N)=O)cc23)c1 [3-(2-Carbamoyl-thieno[2,3-c]pyridin-4-yloxy)-benzoic acid ethyl ester]"
9,> 180,"CNC(=O)c1cc2c(Oc3ccc(-c4cncn4C)cc3)cncc2s1 [4-[4-(3-Methyl-3H-imidazol-4-yl)-phenoxy]-thieno[2,3-c]pyridine-2-carboxylic acid methylamide]"
10,11000,"Cc1ccc(Oc2cncc3sc(C(N)=O)cc23)cc1 [4-p-Tolyloxy-thieno[2,3-c]pyridine-2-carboxylic acid amide]"
11,> 10,"NC(=O)c1cc2c(Oc3ccc(I)cc3)cncc2s1 [4-(4-Iodo-phenoxy)-thieno[2,3-c]pyridine-2-carboxylic acid amide]"
12,> 1000,"NC(=O)c1cc2c(Oc3ccc(C(=O)N(C(=O)NC4CCCCC4)C4CCCCC4)cc3)cncc2s1 [4-[4-(1,3-Dicyclohexyl-ureidocarbonyl)-phenoxy]-thieno[2,3-c]pyridine-2-carboxylic acid amide]"
13,> 1000,"CNC(=O)c1cc2c(Oc3ccc(C=CC(=O)NCCc4cnc[nH]4)cc3)cncc2s1 [4-(4-{2-[2-(1H-Imidazol-4-yl)-ethylcarbamoyl]-vinyl}-phenoxy)-thieno[2,3-c]pyridine-2-carboxylic acid methylamide]"
14,> 1000,"CNC(=O)c1cc2c(Oc3ccc(-c4nnn[nH]4)cc3)cncc2s1 [4-[4-(1H-Tetrazol-5-yl)-phenoxy]-thieno[2,3-c]pyridine-2-carboxylic acid methylamide]"
15,> 1000,"CNC(=O)c1cc2c(Oc3ccc(-c4noc(C(F)(F)F)n4)cc3)cncc2s1 [4-[4-(5-Trifluoromethyl-[1,2,4]oxadiazol-3-yl)-phenoxy]-thieno[2,3-c]pyridine-2-carboxylic acid methylamide]"
16,> 1000,"NC(=O)c1cc2c(Oc3ccc(C(=O)N4CCOCC4)cc3)cncc2s1 [4-[4-(Morpholine-4-carbonyl)-phenoxy]-thieno[2,3-c]pyridine-2-carboxylic acid amide]"
17,> 1000,"NC(=O)c1cc2c(Oc3ccc(/C=C/C(=O)NCC(O)CO)cc3)cncc2s1 (stereo unspecified) [4-{4-[2-(2,3-Dihydroxy-propylcarbamoyl)-vinyl]-phenoxy}-thieno[2,3-c]pyridine-2-carboxylic acid amide]"
18,> 1000,"CNC(=O)c1cc2c(Oc3ccc(C(=N)NO)cc3)cncc2s1 [4-[4-(N-Hydroxycarbamimidoyl)-phenoxy]-thieno[2,3-c]pyridine-2-carboxylic acid methylamide]"
19,170,"CCOCCOCCOCC(F)(F)c1ccc(Oc2cncc3sc(C(=O)NC)cc23)cc1 [4-(4-{2-[2-(2-Ethoxy-ethoxy)-ethoxy]-1,1-difluoro-ethyl}-phenoxy)-thieno[2,3-c]pyridine-2-carboxylic acid methylamide]"

# Molecular target: T1, Vascular cell adhesion protein 1 (Homo sapiens, UniProt P19320)
# T1 sequence (P19320 whole entry): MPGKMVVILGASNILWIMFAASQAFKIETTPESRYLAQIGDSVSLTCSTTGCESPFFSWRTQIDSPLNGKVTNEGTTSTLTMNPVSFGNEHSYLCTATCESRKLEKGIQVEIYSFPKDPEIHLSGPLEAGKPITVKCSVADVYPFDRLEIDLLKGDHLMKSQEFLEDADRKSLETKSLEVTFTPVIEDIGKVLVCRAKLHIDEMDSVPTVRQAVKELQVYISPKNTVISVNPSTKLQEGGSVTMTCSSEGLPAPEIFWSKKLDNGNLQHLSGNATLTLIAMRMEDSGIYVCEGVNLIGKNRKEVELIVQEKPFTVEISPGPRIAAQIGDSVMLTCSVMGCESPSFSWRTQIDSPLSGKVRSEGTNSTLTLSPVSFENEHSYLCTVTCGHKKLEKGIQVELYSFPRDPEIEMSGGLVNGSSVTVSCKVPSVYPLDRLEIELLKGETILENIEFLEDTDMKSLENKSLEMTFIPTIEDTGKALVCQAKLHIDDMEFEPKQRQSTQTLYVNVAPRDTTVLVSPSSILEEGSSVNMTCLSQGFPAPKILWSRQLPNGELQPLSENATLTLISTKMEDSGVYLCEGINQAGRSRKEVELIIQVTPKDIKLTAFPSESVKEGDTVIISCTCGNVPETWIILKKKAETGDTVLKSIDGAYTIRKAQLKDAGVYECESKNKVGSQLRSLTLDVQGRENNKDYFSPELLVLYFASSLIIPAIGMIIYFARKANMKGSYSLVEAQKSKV
# Assay: In vitro inhibitory potency compared to PMA induced VCAM-1 in human endothelial cells (ELISA assay)
# In short: (§1)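 Whole-cell ELISA on primary HUVECs plated at 5 × 10^4 cells/mL in EBM/2% FBS with growth supplements. Compound preincubated 24 h at 37 °C, then inducer added (TNFα at 5 ng/mL final, or IL-1β or PMA in its place) for 6 h at 37 °C. Mouse monoclonal anti-E-selectin, anti-ICAM-1 or anti-VCAM-1 was applied overnight at 4 °C, then HRP anti-mouse IgG. Detection with OPD, A490. Triplicate assays.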
row,IC50 [nM],Structure (SMILES)
1,20,"CNC(=O)c1cc2c(Oc3ccc(COCCOCCOC)cc3)cncc2s1 [4-{4-[2-(2-Methoxy-ethoxy)-ethoxymethyl]-phenoxy}-thieno[2,3-c]pyridine-2-carboxylic acid methylamide]"

# Molecular target: T1, Vascular cell adhesion protein 1
# Assay: In vitro inhibitory potency compared to IL1-beta induced VCAM-1 in human endothelial cells (ELISA assay)
# In short: as §1
row,IC50 [nM],Structure (SMILES)
1,20,"CNC(=O)c1cc2c(Oc3ccc(COCCOCCOC)cc3)cncc2s1 [4-{4-[2-(2-Methoxy-ethoxy)-ethoxymethyl]-phenoxy}-thieno[2,3-c]pyridine-2-carboxylic acid methylamide]"

# Molecular target: T1, Vascular cell adhesion protein 1
# Assay: In vitro inhibitory potency compared to TNF-alpha induced VCAM-1 in human endothelial cells (ELISA assay)
# In short: as §1
row,IC50 [nM],Structure (SMILES)
1,30,"CNC(=O)c1cc2c(Oc3ccc(COCCOCCOC)cc3)cncc2s1 [4-{4-[2-(2-Methoxy-ethoxy)-ethoxymethyl]-phenoxy}-thieno[2,3-c]pyridine-2-carboxylic acid methylamide]"
